Source: ChEMBL document CHEMBL4138161, “Discovery of simplified sampangine derivatives as novel fungal biofilm inhibitors” (Eur J Med Chem, 2018)
Converted amounts (≈) assume the structure as drawn.

Legend:
Assay type in all cases: functional
[1] = tested on: Candida albicans; assay: Antifungal activity against Candida albicans SC5314 after 24 hrs by spectrophotometric analysis; settings: SC5314, 24 h
How it was run: (§1)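 Broth microdilution in RPMI 1640, inoculum 5×10^3 CFU/mL, compounds from 6.4 mg/mL DMSO stocks, 35 ℃ for 24 h. Growth read as OD600; MIC80 taken as lowest concentration giving 80% growth inhibition. Triplicate.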

[2] = tested on: Candida parapsilosis; assay: Antifungal activity against Candida parapsilosis 22019 after 24 hrs by spectrophotometric analysis; settings: Lodderomyces parapsilosis, 22019, 24 h; how it was run: as §1
[3] = tested on: Nakaseomyces glabratus; assay: Antifungal activity against Candida glabrata 537 after 24 hrs by spectrophotometric analysis; settings: Nakaseomyces glabratus, 537, 24 h; how it was run: as §1
[4] = tested on: Cryptococcus neoformans; assay: Antifungal activity against Cryptococcus neoformans 32609 after 24 hrs by spectrophotometric analysis; settings: Cryptococcus neoformans, 32609, 24 h; how it was run: as §1
[5] = tested on: Aspergillus fumigatus; assay: Antifungal activity against Aspergillus fumigatus 07544 after 24 hrs by spectrophotometric analysis; settings: Aspergillus fumigatus, 07544, 24 h; how it was run: as §1
[6] = tested on: Trichophyton rubrum; assay: Antifungal activity against Trichophyton rubrum Cmccftla after 24 hrs by spectrophotometric analysis; how it was run: as §1
[7] = tested on: Nannizzia gypsea; assay: Antifungal activity against Microsporum gypseum Cmccfmza after 24 hrs by spectrophotometric analysis; how it was run: as §1

MIC80 [1] [µg/mL] | MIC80 [2] [µg/mL] | MIC80 [3] [µg/mL] | MIC80 [4] [µg/mL] | MIC80 [5] [µg/mL] | MIC80 [6] [µg/mL] | MIC80 [7] [µg/mL] | Compound
4 (≈ 14.6 µM) | > 64 | 4 (≈ 14.6 µM) | 4 (≈ 14.6 µM) | > 64 | 4 (≈ 14.6 µM) | 8 (≈ 29.2 µM) | Cc1ccnc2c1C(=O)c1scc([N+](=O)[O-])c1C2=O
> 64 | > 64 | 16 (≈ 65.5 µM) | > 64 | > 64 | 4 (≈ 16.4 µM) | > 64 | Cc1ccnc2cc3cc([N+](=O)[O-])sc3cc12
2 (≈ 7.19 µM) | 8 (≈ 28.7 µM) | 2 (≈ 7.19 µM) | 4 (≈ 14.4 µM) | 16 (≈ 57.5 µM) | 2 (≈ 7.19 µM) | 8 (≈ 28.7 µM) | Cc1ccnc2c1[C@H](O)c1sc([N+](=O)[O-])cc1[C@@H]2O (relative stereo)
0.5 (≈ 1.92 µM) | 2 (≈ 7.69 µM) | 1 (≈ 3.84 µM) | 0.5 (≈ 1.92 µM) | 1 (≈ 3.84 µM) | 0.5 (≈ 1.92 µM) | 0.5 (≈ 1.92 µM) | O=C1c2cc([N+](=O)[O-])sc2C(=O)c2cccnc21
2 (≈ 6.32 µM) | 4 (≈ 12.6 µM) | 4 (≈ 12.6 µM) | 0.5 (≈ 1.58 µM) | 4 (≈ 12.6 µM) | 1 (≈ 3.16 µM) | 1 (≈ 3.16 µM) | CCCCc1cnc2c(c1)C(=O)c1sc([N+](=O)[O-])cc1C2=O
4 (≈ 12.3 µM) | 4 (≈ 12.3 µM) | 4 (≈ 12.3 µM) | 2 (≈ 6.13 µM) | 16 (≈ 49 µM) | 16 (≈ 49 µM) | 8 (≈ 24.5 µM) | O=C1c2cc([N+](=O)[O-])sc2C(=O)c2c(-c3ccco3)ccnc21
32 (≈ 74.1 µM) | 32 (≈ 74.1 µM) | 16 (≈ 37 µM) | 32 (≈ 74.1 µM) | 64 (≈ 148 µM) | 32 (≈ 74.1 µM) | 16 (≈ 37 µM) | O=C1c2cc([N+](=O)[O-])sc2C(=O)c2c(C(Br)Br)ccnc21
16 (≈ 42 µM) | > 64 | > 64 | 4 (≈ 10.5 µM) | 64 (≈ 168 µM) | 16 (≈ 42 µM) | 8 (≈ 21 µM) | O=C1c2cc([N+](=O)[O-])sc2C(=O)c2c(-c3ccccc3[N+](=O)[O-])ccnc21
8 (≈ 23.8 µM) | 8 (≈ 23.8 µM) | 16 (≈ 47.6 µM) | 4 (≈ 11.9 µM) | 32 (≈ 95.1 µM) | 8 (≈ 23.8 µM) | 4 (≈ 11.9 µM) | O=C1c2cc([N+](=O)[O-])sc2C(=O)c2c(-c3ccccc3)ccnc21
> 64 | > 64 | > 64 | > 64 | > 64 | 8 (≈ 32.7 µM) | > 64 | Cc1ccnc2c1C(=O)c1sc(N)cc1C2=O
16 (≈ 43.7 µM) | 16 (≈ 43.7 µM) | > 64 | 8 (≈ 21.8 µM) | 16 (≈ 43.7 µM) | 16 (≈ 43.7 µM) | 16 (≈ 43.7 µM) | COc1ccccc1-c1ccnc2c1C(=O)c1sc([N+](=O)[O-])cc1C2=O
> 64 | > 64 | > 64 | 32 (≈ 93.2 µM) | > 64 | > 64 | 64 (≈ 186 µM) | O=C1c2cc([N+](=O)[O-])sc2C(=O)c2c(C3CCNCC3)ccnc21
> 64 | > 64 | > 64 | > 64 | > 64 | > 64 | > 64 | Cc1ccnc2c1C(=O)c1ccn(C)c1C2=O
0.5 (≈ 2.15 µM) | 4 (≈ 17.2 µM) | 16 (≈ 68.9 µM) | 2 (≈ 8.61 µM) | 16 (≈ 68.9 µM) | 16 (≈ 68.9 µM) | > 64 | O=C1c2ccccc2-c2nccc3ccnc1c23 [SAMPANGINE]
0.25 (≈ 0.912 µM) | 1 (≈ 3.65 µM) | 1 (≈ 3.65 µM) | 0.5 (≈ 1.82 µM) | 2 (≈ 7.29 µM) | 0.5 (≈ 1.82 µM) | 2 (≈ 7.29 µM) | Cc1ccnc2c1C(=O)c1sc([N+](=O)[O-])cc1C2=O
1 (≈ 3.16 µM) | 1 (≈ 3.16 µM) | 4 (≈ 12.6 µM) | 0.5 (≈ 1.58 µM) | 64 (≈ 202 µM) | 4 (≈ 12.6 µM) | 2 (≈ 6.32 µM) | CCCCc1ccnc2c1C(=O)c1sc([N+](=O)[O-])cc1C2=O
